CHO parental Ca – signal in parental CHO cells, OX1R antagonist counter-screen. parental CHO-K1, ATP-induced calcium, Fluo-8 fluorescence. inhibition, % at 5.6 µM. 330,000 compounds, 0.63% hits;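 active = inhibition above that plate's mean sample inhibition plus 3 SD, cut at about 26% in these data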;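 also: 0% = ATP-challenged DMSO wells and 100% = DMSO wells without ATP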
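Test system: untransfected parental CHO cell line. Compound: one dose, 5.6 µM nominal. Detection: intracellular calcium via Fluo-8 no-wash fluorescent dye. Measure: % inhibition. Benchmarks: ATP-challenged DMSO wells low, unchallenged DMSO wells high.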
GalR3 antag – blocks the human galanin receptor 3. HEK293 GalR3-CNG cAMP membrane potential fluorescence; galR3 body fused to GalR1 C-terminus. inhibition, % at 3 µM. 360,000 compounds, 0.44% hits. AID 651719;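 active = inhibition above the screen-wide average plus 3 SD, cut at about 13% in these data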;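 also: forskolin and galanin both at EC90 stimulate the cells; cAMP rise reported by CNG channel membrane potential dye signal; 0% = forskolin plus galanin with DMSO and 100% = forskolin alone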
Target sequence (O60755 1-299 limits assumed): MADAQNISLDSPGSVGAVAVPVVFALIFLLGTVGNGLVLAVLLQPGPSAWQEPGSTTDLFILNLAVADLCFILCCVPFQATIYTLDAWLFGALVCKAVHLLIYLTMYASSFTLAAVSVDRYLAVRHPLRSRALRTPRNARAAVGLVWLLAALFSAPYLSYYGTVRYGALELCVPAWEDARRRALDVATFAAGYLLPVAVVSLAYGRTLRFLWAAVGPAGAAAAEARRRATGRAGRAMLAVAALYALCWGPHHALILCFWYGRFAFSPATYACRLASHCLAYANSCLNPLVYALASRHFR
OX1R antag-1 – antagonists of human orexin 1 receptor (OX1R); O43613; OX1R-expressing cells, FRET antagonist read-out; inhibition, % at 6.6 µM; 330,000 compounds, 1.8% hits; AID 485270; in the data active = inhibition mostly above about 38%, no sharp cut-off; inactive = mostly below about 40%;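 also: 0% = agonist challenge alone and 100% = reference antagonist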
GPR7 antag – human neuropeptides B/W receptor 1 antagonism; AID 1861; 290,000 compounds, 1.1% hits; GPR7-expressing cells, fluorescence antagonist assay; P48145; inhibition, % at 4.4 µM; in the data active = inhibition above about 16%, passing the limit was not always enough;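 also: cells stimulated with the agonist NPW; 0% = agonist with vehicle and 100% = vehicle without agonist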
Target sequence (P48145 whole entry, looked up): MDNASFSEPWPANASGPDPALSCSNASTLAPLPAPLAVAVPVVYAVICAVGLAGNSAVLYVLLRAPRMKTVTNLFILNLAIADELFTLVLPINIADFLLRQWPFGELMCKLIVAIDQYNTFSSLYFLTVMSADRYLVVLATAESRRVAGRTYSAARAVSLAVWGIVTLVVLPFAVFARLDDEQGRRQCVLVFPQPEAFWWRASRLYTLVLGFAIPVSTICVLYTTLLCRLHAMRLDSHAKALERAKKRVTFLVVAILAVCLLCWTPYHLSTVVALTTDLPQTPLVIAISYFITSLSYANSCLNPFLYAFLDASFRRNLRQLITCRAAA
OX1R antag-2 – blocks the human orexin 1 receptor. 330,000 compounds, 0.43% hits. inhibition, % at 5 µM. CHO/OX1R cells, Fluo-8 calcium fluorescence, orexin A;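 active = inhibition above its plate's threshold, mean inhibition of all tested compounds on the plate plus 3 SD, cut at about 37% in these data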;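 also: 0% = orexin A challenge wells and 100% = SB-334867-A antagonist wells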
OX1R HTRF confirm – OX1R (human) antagonism, HTRF confirmed; shares compounds with OX1R antag-1; OX1R-expressing cells, HTRF antagonist assay; inhibition, % at 6.6 µM; 1,800 compounds, 49% hits; AID 492964; in the data active = inhibition above about 55%;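 also: CHO cells expressing OX1R stimulated with orexin A at about EC80; 0% = agonist challenge alone and 100% = reference antagonist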
CHO-K1 HTRF – counter-screen for OX1R antagonists: effect in parental CHO-K1 cells. shares compounds with OX1R antag-1. HTRF counterscreen. inhibition, % at 6.6 µM. 1,800 compounds, 48% hits. AID 493232; in the data active = inhibition above about 17%;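 also: 0% = agonist challenge with vehicle and 100% = vehicle alone without agonist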
Active calls of the source: *; nt = no result shown; + = active, no number. The list is not random: actives were taken first. Their share in the collection is about 3.1%.

SMILES	CHO parental Ca	GalR3 antag	OX1R antag-1	GPR7 antag	OX1R antag-2	OX1R HTRF confirm	CHO-K1 HTRF
COc1ccc(-n2c(C)cc(/C=N/Nc3nnc(C)n3N)c2C)cc1	-15.9	5.6	108.2*	-12.1	-12.7	21.8	13.8
N#Cc1ccc(OCCCN2CCC(C(O)(C3=CCCC3)c3ccccc3)CC2)cc1 (stereo unspecified)	nt	-6.9	nt	nt	nt	nt	nt
O=C(CCNS(=O)(=O)c1cccc2nsnc12)N1CCN(c2ccccn2)CC1	-18.4	nt	127.3*	1.3	-20.0	48.1	22.6*
O=C(NN=Cc1ccccc1OC(F)F)c1cccc(S(=O)(=O)N2CCCC2)c1	-20.1	-6.5	11.2	nt	-20.5	nt	nt
Cc1n[nH]c(C)c1N1C(=O)c2cccc3c(Br)ccc(c23)C1=O	1.6	-1.9	79.7*	-5.7	-4.4	41.8	40.0*
CN1/C(=C/c2cc[n+](C)c3ccccc23)C=Cc2ccccc21	nt	nt	nt	-24.0	nt	nt	nt
O=C(Nc1cccnc1)c1cnc2ccccc2n1	-1.1	0.3	108.9*	-12.4	-6.8	43.3	45.5*
O=C(O)c1ccc([N+](=O)[O-])c2c1C(=O)c1ccccc1C2=O	1.0	-2.0	101.0*	nt	12.5	69.0*	103.9*
CCN(CC)C(=O)Oc1ccc(Cl)c2cccnc12	3.9	0.2	28.1	-9.7	1.8	nt	nt
Cc1cnc(C(=O)OCC(=O)Nc2ccc(Oc3ccccc3)cc2)cn1	-1.6	-3.0	6.6	21.6	-11.1	nt	nt
Cc1ccc(/C(O)=C2/C(=O)C(=O)N(CCN3CCOCC3)C2c2ccccn2)cc1 (stereo unspecified)	15.0	-1.6	82.3*	2.9	-2.5	23.7	32.7*
O=[N+]([O-])c1ccc(-n2cc(-c3ccccc3)nn2)cc1	-4.7	-3.7	18.8	-3.7	-1.2	nt	nt
O=C(Nc1cc(S(=O)(=O)N2CCCCC2)ccc1O)c1ccccc1NS(=O)(=O)c1ccc(F)c(F)c1	-17.4	-3.0	82.9*	-10.6	12.1	41.8	2.4
CC(=O)Nc1ccc(NC(=O)Nc2cccc(Cl)c2)cc1	-5.4	-6.6	-1.6	0.6	-23.8	nt	nt
CN(C)CCN(CC1CCCN(Cc2ccccc2F)C1)C(=O)c1ccc(F)cc1 (stereo unspecified)	-18.2	-1.8	2.3	-9.8	-30.8	nt	nt
CCCOc1ccc(/C=N/NC(=O)CN(c2ccc(OCC)cc2)S(C)(=O)=O)cc1	-12.7	7.0	4.8	-12.2	-46.4	nt	nt
CCN(C(=O)CSc1nnc(-c2c[nH]c3ccccc23)n1C1CC1)C1CCS(=O)(=O)C1 (stereo unspecified)	-1.7	-3.6	3.6	nt	-14.3	nt	nt
COc1ccc2cc(C(=O)C3CCCN(C(=O)c4cnccn4)C3)ccc2c1 (stereo unspecified)	-12.3	-6.3	97.2*	5.7	-15.0	18.9	-5.7
CN(CCO)c1cc(N2CCC3(CC2)OCCO3)c2nonc2c1[N+](=O)[O-]	6.6	-1.3	128.8*	-0.8	-4.2	60.0*	56.0*
COc1ccc(/C=C/C(=O)c2ccccc2)c(OC)c1	-10.8	-9.0	14.1	-4.2	-15.1	nt	nt
CC(C)NC(=O)c1ccc2c(c1)S(=O)(=O)c1ccccc1C2=O	-9.8	-1.8	152.6*	4.9	-4.1	47.2	63.2*
Cc1ccc(C(=O)Nc2cccc(S(=O)(=O)N3CCCCC3)c2)cc1S(=O)(=O)N1CCOCC1	nt	-8.9	nt	nt	nt	nt	nt
O=C(NC1CC1)c1ccc(-c2nc3ccccc3s2)s1	-14.7	1.9	113.1*	-2.0	20.7	83.7*	12.2
Cc1ccc(S(=O)(=O)N2[C@@H](c3ccc(Cl)cc3)C(C(=O)O)=CC[C@H]2c2cccc(Cl)c2)cc1	8.9	2.1	9.7	nt	-20.9	nt	nt
c1ccc(CN2CCN(C3CCCSc4ccccc43)CC2)cc1 (stereo unspecified)	-22.8	-5.9	86.6*	nt	8.2	78.9*	3.1
SMILES	CHO parental Ca	GalR3 antag	OX1R antag-1	GPR7 antag	OX1R antag-2	OX1R HTRF confirm	CHO-K1 HTRF
CN(C)CCOC(=O)c1ccc2c(c1)S(=O)(=O)c1ccccc1C2=O	-5.5	-3.5	107.6*	-9.0	0.2	53.1	57.6*
COC(=O)c1sccc1NC(=O)c1ccc(OC)cc1	-14.1	-6.1	89.4*	12.3	4.2	68.4*	4.8
O=C(Nc1cc(F)cc(F)c1)c1ccc(NCCCN2CCCCCC2)c([N+](=O)[O-])c1	-6.9	-4.3	85.6*	3.0	-17.4	43.4	39.4*
COc1ccc(-c2ccc(SCC(=O)N3CC(=O)Nc4ccccc43)nn2)cc1	-4.7	-8.7	97.3*	-9.5	-17.8	19.5	5.9
CC(=O)Nc1cccc(-c2nc3ccccc3o2)c1	-11.3	-8.8	80.2*	-6.7	24.6	65.9*	1.3
O=C1/C(=C/c2ccc(O)c(O)c2)Oc2cc(O)ccc21	14.8	3.2	23.9	nt	14.4	nt	nt
COc1cc2cc(CCOC(=O)c3ccc(C(F)(F)F)cc3)oc(=O)c2cc1OC	-34.4	2.2	6.4	nt	-25.9	nt	nt
O=C(Nc1ccc(-c2ccccc2)cc1)c1ccc2c(c1)S(=O)(=O)c1ccccc1C2=O	-3.0	-4.8	14.4	nt	-12.4	nt	nt
CCCC(=O)OCCNc1cc(SCCC(=O)OC)c2nonc2c1[N+](=O)[O-]	-20.4	0.7	120.5*	-3.2	-10.2	64.3*	78.6*
CSc1cccc(NC(=O)NCc2cccc(CNC(=O)Nc3cccc(SC)c3)c2)c1	-5.6	2.6	39.8	-11.5	13.6	nt	nt
C=C(C)COc1ccc(-c2[nH]ncc2Oc2ccccc2OC)c(O)c1	-3.4	-0.5	16.3	-8.7	1.2	nt	nt
COc1ccc(-n2c(C)cc(C(=O)CN3C(=O)NC4(CCCc5sccc54)C3=O)c2C)cc1 (stereo unspecified)	-15.8	-4.9	40.8	3.7	-19.2	nt	nt
CC(C)CC1C(=O)N(Cc2cn(CCC3OCCO3)nn2)CCS(=O)(=O)N1Cc1ccc(-c2ccc(F)nc2)cc1 (stereo unspecified)	nt	-1.0	nt	nt	nt	nt	nt
CNC(=O)c1cc2c(ccc3ccccc32)o1	-0.6	-8.1	19.6	-9.3	-23.6	nt	nt
CC(=O)N1CCN(S(=O)(=O)c2cccc(C(=O)NCCc3ccc(Cl)cc3)c2)CC1	-19.7	2.2	24.9	nt	-36.2	nt	nt
O=C(COc1ccc(C(=S)N2CCCC2)cc1)Nc1ccccc1C(F)(F)F	-13.5	-2.2	82.9*	-10.7	18.7	72.1*	15.8
Cc1ccc(C(=O)/C=C2\NCC(C)NC2=O)cc1 (stereo unspecified)	-14.0	-2.4	77.9*	2.2	-16.7	39.8	18.1*
COc1ccc2nc(NC(=O)c3ccc(F)cc3)sc2c1	-18.5	-11.5	30.3	-14.9	-16.9	nt	nt
